In publication PMC5519669 (Forensic Toxicology, 2017):
Entries after “also recorded” stand apart in the source; their conditions may differ.

Experiments:
[1] = Rat plasma kinetics after intraperitoneal injection; type: in vivo; settings: for AUC(0-inf) / AUC(0-t) / Cmax / half-life: 3 mg/kg; for half-life: non-compartmental analysis; for Untransformed parent compound in plasma: 24 h post-dosing
[2] = Clearance in rat liver microsome incubation; type: in vitro ADME; settings: for half-life at 1 µM / microsomal CLint at 1 µM: male, Sprague-Dawley, rat, pooled rat liver microsomes, pH 7.4; for Parent compound after incubation: rat liver microsome incubations, after 3 h incubations; for ER (extraction ratio) / CLH (estimated hepatic clearance) / CLint (estimated intrinsic clearance): rat liver microsomes; for CLH (estimated hepatic clearance): from CLint and liver blood flow; for CLint (estimated intrinsic clearance): scaled to whole-liver dimensions
male rats = experiment: Rectal body temperature; type: in vivo, rat; settings: 3 mg/kg i.p.; for Hypothermic effect compared to vehicle injection: 3 mg/kg; for Mean rectal body temperature versus vehicle: at 15 and 30 min and 1, 2, and 4 h post-injection
In short: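 Male Long–Evans rats (49 days old, jugular-catheterised, n = 4/group) were housed singly in metabolic cages and given test compound i.p. at 3 mg/mL in 7.8% polysorbate 80/92.2% saline at 1 mL/kg, with a vehicle group. Rectal temperature was taken by digital thermometer 15 min pre-dose and 15, 30 min, 1, 2, 4, 8, 24 h post-dose. Analysis used mixed two-factor ANOVA, then Dunnett's tests versus vehicle per time point.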

[3] = Clearance in human liver microsome incubation; type: in vitro ADME; settings: for Parent compound after incubation: human liver microsome incubations, after 3 h incubations; for ER (extraction ratio) / CLH (estimated hepatic clearance) / CLint (estimated intrinsic clearance): human liver microsomes; for CLH (estimated hepatic clearance): from CLint and liver blood flow; for CLint (estimated intrinsic clearance): scaled to whole-liver dimensions
[4] = male, Long-Evans, rat, plasma, ip
[5] = male, Long-Evans, rat, plasma, ip, Half-life, rat plasma, 3 mg/kg i.p.
[6] = male, human, pooled human liver microsomes, pH 7.4

Compound	AUC(0-inf) [1, 4] [ng·h/mL]	AUC(0-t) [1, 4] [ng·h/mL]	Cmax [1, 4] [ng/mL]	half-life [1, 5] [min]	Untransformed parent compound in plasma ([1]; rat plasma, 3 mg/kg i.p.)	half-life at 1 µM [2] [min]	microsomal CLint at 1 µM [2] [µL/min/mg]	Parent compound after incubation [2]	ER (extraction ratio) [2]	CLH (estimated hepatic clearance) [2] [mL/min/kg body wt.]	CLint (estimated intrinsic clearance) [2] [mL/min/kg body wt.]	Hypothermic effect compared to vehicle injection (male rats)	Mean rectal body temperature versus vehicle (male rats)	Parent compound after incubation [3]	ER (extraction ratio) [3]	CLH (estimated hepatic clearance) [3] [mL/min/kg body wt.]	CLint (estimated intrinsic clearance) [3] [mL/min/kg body wt.]	half-life at 1 µM [3, 6] [min]	other results
CC(C)(NC(=O)c1cn(CCCCCF)c2ccccc12)c1ccccc1 [5F-CUMYL-PICA, 1-(5-fluoropentyl)-N-(2-phenylpropan-2-yl)-1H-indole-3-carboxamide]	843	582	65.2	720	detectible	1.19	580	still detectible	0.95	52.44	1048.24	produced hypothermic effects; also recorded: moderate hypothermic effects	significant hypothermic effects	still detectible	0.96	19.15	453.05	1.77	microsomal CLint at 1 µM [3, 6]: 390 µL/min/mg
CCCCCn1cc(C(=O)NC(C)(C)c2ccccc2)c2ccccc21 [CUMYL-PICA, 1-pentyl-N-(2-phenylpropan-2-yl)-1H-indole-3-carboxamide]	1210	1090	130	420	detectible	2.24	310	still detectible	0.91	50.22	556.88	produced hypothermic effects; also recorded: moderate hypothermic effects	significantly reduced	still detectible	0.87	17.43	135.46	5.92	CL/F (observed apparent clearance) ([1]; rat plasma, 3 mg/kg i.p.): 43.31 mL/min/kg body wt.; half-life ([1]; rat plasma, 3 mg/kg i.p.): 436 min
